Source: ChEMBL document CHEMBL3352600, “Structure-Based Design of Reactive Nucleosides for Site-Specific Modification of the A2A Adenosine Receptor” (ACS Med Chem Lett, 2014)

Experiments:
Adenosine receptor A1 = target: T1, Adenosine receptor A1 (Homo sapiens, UniProt P30542); experiment: Displacement of [3H]R-PIA from human adenosine A1 receptor expressed in CHO cells; assay type: cell-based
T1 sequence (P30542 whole entry): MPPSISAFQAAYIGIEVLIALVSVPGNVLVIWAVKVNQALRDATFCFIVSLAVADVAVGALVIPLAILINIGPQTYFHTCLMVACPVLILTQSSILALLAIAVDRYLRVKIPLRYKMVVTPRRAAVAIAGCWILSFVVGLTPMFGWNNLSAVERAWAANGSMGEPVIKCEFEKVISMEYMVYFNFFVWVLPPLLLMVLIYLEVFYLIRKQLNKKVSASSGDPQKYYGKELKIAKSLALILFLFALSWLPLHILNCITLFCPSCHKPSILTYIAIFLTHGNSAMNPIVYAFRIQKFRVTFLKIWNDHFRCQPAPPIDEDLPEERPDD

Adenosine receptor A2a [1] = target: T2, Adenosine receptor A2a (Homo sapiens, UniProt P29274); experiment: Displacement of [3H]2-[p-(2-carboxyethyl)phenyl-ethylamino]-5'-N-ethylcarboxamidoadenosine from human adenosine A2a receptor expressed in HEK293 cells; assay type: cell-based
Target sequence in this assay (P29274 whole entry): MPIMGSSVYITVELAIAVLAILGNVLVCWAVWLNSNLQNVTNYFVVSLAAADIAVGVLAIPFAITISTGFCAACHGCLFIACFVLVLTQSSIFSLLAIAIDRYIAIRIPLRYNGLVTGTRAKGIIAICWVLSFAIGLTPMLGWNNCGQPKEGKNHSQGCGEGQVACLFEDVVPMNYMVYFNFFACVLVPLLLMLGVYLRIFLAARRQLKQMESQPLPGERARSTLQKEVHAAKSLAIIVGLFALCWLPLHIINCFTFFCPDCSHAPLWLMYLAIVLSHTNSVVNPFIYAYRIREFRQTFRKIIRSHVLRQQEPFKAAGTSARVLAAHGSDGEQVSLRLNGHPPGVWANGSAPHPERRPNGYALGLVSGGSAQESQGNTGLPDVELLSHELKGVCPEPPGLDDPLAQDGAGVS

Adenosine receptor A3 = target: T3, Adenosine receptor A3 (Homo sapiens, UniProt P0DMS8); experiment: Displacement of [125I]I-AB-MECA from human adenosine A3 receptor expressed in CHO cells; assay type: cell-based
T3 sequence (P0DMS8 whole entry): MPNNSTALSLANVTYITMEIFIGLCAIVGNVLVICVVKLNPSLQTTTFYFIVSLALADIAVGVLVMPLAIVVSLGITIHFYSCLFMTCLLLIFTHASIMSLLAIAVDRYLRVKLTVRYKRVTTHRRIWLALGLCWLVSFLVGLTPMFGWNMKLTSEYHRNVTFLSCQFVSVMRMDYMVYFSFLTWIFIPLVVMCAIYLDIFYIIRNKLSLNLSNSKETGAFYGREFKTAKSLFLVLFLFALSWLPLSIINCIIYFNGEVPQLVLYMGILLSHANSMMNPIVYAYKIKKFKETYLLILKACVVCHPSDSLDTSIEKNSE

Homo sapiens [2] = species: Homo sapiens; experiment: Selectivity ratio of Ki for human adenosine A1 receptor to Ki for human adenosine A2A receptor
Homo sapiens [3] = species: Homo sapiens; experiment: Selectivity ratio of Ki for human adenosine A3 receptor to Ki for human adenosine A2A receptor
Adenosine receptor A2a [4] = target: T2, Adenosine receptor A2a; experiment: Agonist activity at human adenosine A2a receptor expressed in CHO cells assessed as stimulation of cAMP formation after 24 hrs; assay type: functional, cell-based
Target sequence in this assay (P29274 whole entry): as the sequence (P29274 whole entry) above

Adenosine receptor A2a [5] = target: T2, Adenosine receptor A2a; experiment: Displacement of [3H]2-[p-(2-carboxyethyl)phenyl-ethylamino]-5'-N-ethylcarboxamidoadenosine from human adenosine A2a receptor expressed in HEK293 cells assessed as radioligand binding at 1 uM preincubated for 30 mins; assay type: cell-based
How it was run: (§1)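 Membranes of HEK293 cells stably expressing human A2A receptor were preincubated with compound (1 μM, 30 min). Membranes were then washed by repeated centrifugation cycles. Residual specific binding was measured with agonist [3H]CGS21680 (10 nM) or antagonist [3H]7 (1.0 nM) and expressed as percent binding remaining.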
Target sequence in this assay (P29274 whole entry): as the sequence (P29274 whole entry) above

Adenosine receptor A2a [6] = target: T2, Adenosine receptor A2a; experiment: Displacement of [3H]4-[2-[7-amino-2-(2-furyl)-1,2,4-triazolo[1,5-a][1,3,5]triazin-5-yl-amino]ethylphenol from human adenosine A2a receptor expressed in HEK293 cells assessed as radioligand binding at 1 uM preincubated for 30 mins; assay type: cell-based; how it was run: as §1
Target sequence in this assay (P29274 whole entry): as the sequence (P29274 whole entry) above

Adenosine receptor A2a [7] = target: T2, Adenosine receptor A2a; experiment: Displacement of [3H]4-[2-[7-amino-2-(2-furyl)-1,2,4-triazolo[1,5-a][1,3,5]triazin-5-yl-amino]ethylphenol from wild type human adenosine A2a receptor expressed in COS-7 cells assessed as radioligand Kd compound preincubated for 30 mins
Target sequence in this assay (P29274 whole entry): as the sequence (P29274 whole entry) above

Adenosine receptor A2a [8] = target: T2, Adenosine receptor A2a; experiment: Displacement of [3H]4-[2-[7-amino-2-(2-furyl)-1,2,4-triazolo[1,5-a][1,3,5]triazin-5-yl-amino]ethylphenol from human adenosine A2a receptor K150A mutant expressed in COS-7 cells assessed as radioligand Bmax per mg of protein compound preincubated for 30 mins
Target sequence in this assay (P29274 whole entry, looked up): as the sequence (P29274 whole entry) above

Adenosine receptor A2a [9] = target: T2, Adenosine receptor A2a; experiment: Displacement of [3H]4-[2-[7-amino-2-(2-furyl)-1,2,4-triazolo[1,5-a][1,3,5]triazin-5-yl-amino]ethylphenol from human adenosine A2a receptor K153A mutant expressed in COS-7 cells assessed as radioligand Bmax per mg of protein compound preincubated for 30 mins
Target sequence in this assay (P29274 whole entry, looked up): as the sequence (P29274 whole entry) above

[10] = target: T4, Adenosine receptor A1 (Homo sapiens) (UniProt P30542); experiment: Displacement of [3H]R-PIA from human adenosine A1 receptor expressed in CHO cells at 10 uM; assay type: cell-based
T4 sequence (whole entry): T1 sequence (P30542 whole entry)
How it was run: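 Single-point test at 10 μM on membranes of CHO cells stably expressing human A1 receptor, read as percent inhibition of [3H]R-PIA agonist binding. Nonspecific binding was defined with 10 μM NECA.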

Row | SMILES | Ki (Adenosine receptor A1) [µM] | Ki (Adenosine receptor A2a [1]) [µM] | Ki (Adenosine receptor A3) [µM] | Ratio Ki (Homo sapiens [2]) | Ratio Ki (Homo sapiens [3]) | EC50 (Adenosine receptor A2a [4]) [µM] | Activity (Adenosine receptor A2a [5]) [%] | Activity (Adenosine receptor A2a [6]) [%] | Kd (Adenosine receptor A2a [7]) [µM] | Bmax (Adenosine receptor A2a [8]) [pmol] | Bmax (Adenosine receptor A2a [9]) [pmol] | inhibition [10] [%]
1 | CCNC(=O)[C@H]1O[C@@H](n2cnc3c(N)nc(NCCc4ccc(CCC(=O)Nc5ccc(OC(C)=O)c([N+](=O)[O-])c5)cc4)nc32)[C@H](O)[C@@H]1O | 0.5 | 0.023 | 0.207 | 22 | 9 | 0.00212 | 19 | 11 | 0.00224 | 0.2 | 1.65 | 
2 | CCNC(=O)[C@H]1O[C@@H](n2cnc3c(N)nc(NCCc4ccc(CCC(=O)Nc5ccc(O)c([N+](=O)[O-])c5)cc4)nc32)[C@H](O)[C@@H]1O | 1.89 | 0.267 | 0.171 |  |  |  |  |  |  |  |  | 
3 | CCNC(=O)[C@H]1O[C@@H](n2cnc3c(N)nc(NCCc4ccc(CCC(=O)Nc5ccc(OC(=O)CCCCN=[N+]=[N-])c([N+](=O)[O-])c5)cc4)nc32)[C@H](O)[C@@H]1O |  | 4.36 | 1.81 |  |  |  |  |  |  |  |  | 30
4 | CCNC(=O)[C@H]1O[C@@H](n2cnc3c(N)nc(NCCc4ccc(CCC(=O)Nc5ccc(OC(=O)CCCC[C@@H]6SC[C@@H]7NC(=O)N[C@@H]76)c([N+](=O)[O-])c5)cc4)nc32)[C@H](O)[C@@H]1O |  | 3.28 | 1.96 |  |  |  |  |  |  |  |  | 37
